Laboratory results reported in PMC7001660 (Molecular cell, 2019).

Tested on: M2 anti-FLAG antibody
Experiment: Prot-MaP on-chip limit of detection
Type: binding, mouse
Details: for fluorescence signal relative to WT: quantified fluorescence medians across M2 concentrations, Fig. 2B
How it was run: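 Run at 25°C: M2 at 1, 3.2, 10, 32, 100nM (45 min each), each followed by wash and 35nM Alexa555 anti-mouse secondary (37 min). Zero-primary secondary gives baseline. Per-variant cluster medians used; threshold 3σ above negative-set mean; LoD by inter/extrapolation.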

fluorescence signal relative to WT | fold lower LoD than WT (LoD of WT FLAG (DYKDDDDK) relative to variant) [fold] | Sequence
much higher signal than WT |  | DYKDDDDKGDYKDHD [2xFLAG, reference compound]
much higher signal than WT | 7.9 | DYKDEDLL [superFLAG]
